RGS4 pot – RGS4 potentiation or activation. HEK293 M3R/inducible RGS4, carbachol calcium flux Fluo4; hits give low values. AID 463111. 310,000 tested, 0.92% active. B-score at 10 µM;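 active = B-score of the integrated calcium signal more than 4 SD below the library mean, with starting fluorescence not abnormally high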;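 note: negative B-score means reduced calcium response which marks RGS4 activation or potentiation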
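Material: Inducible-RGS4 HEK293 cells carrying M3 receptor; also added: carbachol at ECmax as muscarinic agonist stimulus; incubation: compound preincubation 20 min at room temperature before agonist; signal: Fluo4-AM (2 µM) calcium-flux fluorescence, kinetic read; measure: integrated calcium ratio converted to B score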
RGS4 block – inhibitors of human RGS4; P49798; HEK293 M3R/RGS4 inducible, Fluo-4 calcium flux; hits give high values; triggered by carbachol at its EC20; B-score at 10 µM; 310,000 tested, 0.45% active; AID 463165;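 active = B-score, a plate-corrected calcium signal, over three deviations above library mean, with baseline fluorescence within five deviations of library mean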;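 note: RGS4 expression induced by doxycycline in cells with stable M3 receptor; B-score is computed from the integrated fluorescence ratio over baseline after carbachol; higher B-score means a larger calcium signal and so more RGS4 inhibition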
MrgX1 antag – human MrgX1 receptor antagonism, primary screen | AID 588676 | MRGX1-HEK293 calcium flux, Fluo-4, BAM8-22 antagonism; hits give low values | B-score at 10 µM | 310,000 tested, 1.3% active;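 active = calcium-response B-score plate-corrected more than 3 library SD below zero, starting fluorescence within 5 deviations, no agonist response on first addition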;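 note: peak minus trough fluorescence over baseline after final BAM8-22 challenge near maximal dose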
Target sequence (Q96LB2 whole entry, looked up): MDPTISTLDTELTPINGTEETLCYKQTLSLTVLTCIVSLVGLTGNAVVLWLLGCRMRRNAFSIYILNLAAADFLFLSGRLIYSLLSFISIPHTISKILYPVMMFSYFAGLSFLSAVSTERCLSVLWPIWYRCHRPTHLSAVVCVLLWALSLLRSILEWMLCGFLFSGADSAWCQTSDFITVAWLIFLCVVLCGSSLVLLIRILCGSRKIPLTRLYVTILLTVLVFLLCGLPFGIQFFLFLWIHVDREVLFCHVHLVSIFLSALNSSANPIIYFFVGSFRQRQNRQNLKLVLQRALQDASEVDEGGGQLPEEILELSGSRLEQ
MrgX1 ag – agonists of human MrgX1 receptor; Q96LB2; AID 588627; MrgX1-HEK293 cells, Fluo-4 calcium fluorescence, agonist mode; hits give high values; B-score at 10 µM; 310,000 tested, 0.44% active;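 active = calcium response B-score plate-corrected fluorescence ratio at least 3 library SD, with starting fluorescence B-score inside 5 SD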
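Material – MrgX1-expressing HEK293 cells · Input – 15,000 cells seeded per well · Dosing – compound as first of three additions · Times – overnight seeding, then 1 h dark dye loading · Measured by – kinetic Fluo-4 NW fluorescence of intracellular calcium · Read-out – B-scored fluorescence response ratio · Benchmarks – positive and negative control wells on each plate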
MrgX1 allo act – allosterically activates human MrgX1 receptor signaling | MrgX1-HEK293, Fluo-4 calcium flux, FDSS; hits give high values | 310,000 tested, 0.63% active | B-score at 10 µM | AID 588675;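 active = plate-corrected calcium response at least 3 library SD above typical, normal starting fluorescence, not activating the receptor alone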;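 note: compound read alongside a low EC10 to EC30 dose of BAM8-22 agonist; peak minus trough fluorescence over baseline measured at the second addition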
Each line names hits and unclear results; the compound was inactive in the other large screens. In the library only some 3.5% were active in any assay of this set; here they are far more common.

Cc1cc(C)c(NC(=O)C2CCCN2C(=O)NC2CCCCC2)c(C)c1 (stereo unspecified)	none
Cc1ccc(OCC(=O)O/N=C(\N)c2ccncc2)c(C)c1	none
CCn1c(=O)c2c(nc(SCC(=O)NCC3CCCO3)n2C)n(C)c1=O (stereo unspecified)	none
COc1cccc(C2=NOC(C(=O)Nc3cccnc3Cl)C2)c1 (stereo unspecified)	none
Nc1nonc1-n1nnc(C(=O)N/N=C/c2ccc(O)cc2)c1CN1CCCCCC1	MrgX1 antag -8.6
COc1ccc(NC2CCCN(C(=O)CCc3cn[nH]c3)C2)cc1 (stereo unspecified)	none
Cc1ccnc(NC(=O)c2ccc3[nH]c(=O)c(=O)[nH]c3c2)c1	none
CCN(CC)C1CCN(C(=O)c2cc(COc3ccc(F)cc3Cl)on2)C1 (stereo unspecified)	RGS4 pot -7
O=C1COc2ccc(N3C(=O)C=CC3=O)cc2N1	RGS4 block 5
COc1cc(NS(=O)(=O)c2ccc(NC(=S)NC(=O)COc3ccccc3OC)cc2)nc(OC)n1	none
CSc1ccc(CN(C)C(=O)c2cccc(S(=O)(=O)NCc3ccccc3)c2)cc1	MrgX1 antag -5.1
COc1ccc2oc(=O)c(C(=O)NCc3ccc4c(c3)OCO4)cc2c1	MrgX1 antag -6.1
Clc1ccc(Cl)c(OCc2cc(-c3ccccc3Cl)on2)c1	none
COc1ccc(CCNc2nc(-c3ccc(F)cc3)c(CC(=O)O)s2)cc1OC	none
O=C(O)Cn1cnc2c(oc3ccccc32)c1=O	none
COc1cccc(OCCOc2ccccc2[N+](=O)[O-])c1	none
O=C(Cc1cn(Cc2cccc(Cl)c2)c2ccccc12)N1CCCCCC1	RGS4 pot -7.2
CN1CCN(c2ccc(NC(=O)c3ccc(Oc4ccccc4)cc3)cc2)CC1	RGS4 pot -7.7
Cn1c(SCC(=O)NNC(=O)Nc2ccc(Cl)cc2)nnc1-c1ccccc1	none
O=C(NCCc1ccccc1)c1ccc2nc(-c3ccco3)c(-c3ccco3)nc2c1	MrgX1 antag -7.9
Cc1ncsc1CCC(=O)N1CCCC(Nc2ccc(C(C)C)cc2)C1 (stereo unspecified)	MrgX1 antag -6.6
O=C(O)C1=CC[C@@H](c2ccc(Cl)cc2)N(S(=O)(=O)c2ccc(Cl)cc2)[C@H]1c1ccc(F)cc1	MrgX1 allo act 8.3 (no result: RGS4 pot, RGS4 block)
NC(=O)C1CCN(c2oc(/C=C/c3ccc(F)cc3)nc2S(=O)(=O)c2ccccc2)CC1	none
COc1cccc(NC(=O)c2ccccc2N2C(=O)C3C4C=CC(C4)C3C2=O)c1 (stereo unspecified)	none
CCOC(=O)c1c(NC(=O)c2nn(CC)cc2Br)sc2c1CCCCC2	RGS4 pot -6.97
Cc1ccc(C)c(NC(=S)NCc2ccc3c(c2)OCO3)c1	RGS4 pot -7.2
Cc1ccc2cc(C=O)c(Cl)nc2c1	MrgX1 allo act 7.3
O=C(c1ccc([N+](=O)[O-])cc1)N1CCSC1c1cccc(Cl)c1 (stereo unspecified)	RGS4 pot -7.5
O=C(C1=COCCO1)N1CCN(S(=O)(=O)c2cccc(Cl)c2Cl)CC1	MrgX1 antag -5.7
O=C(CN1CCCCC1)N1CCCc2ccccc21	none
CC[N+]1=C(C)C(C)(C)c2cc(C)ccc21	MrgX1 antag -4.8
COc1cccc(C(C(=O)NCC2CCCO2)N(C(=O)Cn2nnc3ccccc32)c2ccccc2C(C)=O)c1OC (stereo unspecified)	none
CCOc1cc(/C=C2\SC(=S)N(NS(=O)(=O)c3ccccc3)C2=O)ccc1O	MrgX1 ag 34
N#Cc1cc2c(nc1SCc1ccc(Cl)cc1)CCCC2	RGS4 pot -6.99
COC(C[C@H]1O[C@H]1[C@H](O)COCc1ccccc1)OC	none (no result: MrgX1 antag, MrgX1 ag, MrgX1 allo act)
N#Cc1c(Cl)cccc1Oc1ccc(S(=O)(=O)Nc2ccccc2)cc1	none
O=C(NCc1cc([N+](=O)[O-])ccc1O)c1cc(-c2ccncc2)nc2ccccc12	RGS4 pot -9.1
CCc1ccccc1NC(=O)CSc1nnc(Cn2nnc3ccccc32)n1C	RGS4 pot -7.5

High-throughput results (PubChem BioAssay)
